In ChEMBL document CHEMBL4196176, “Structure-Based Design of MptpB Inhibitors That Reduce Multidrug-Resistant Mycobacterium tuberculosis Survival and Infection Burden in Vivo” (J Med Chem, 2018) one finds inhibition and Activity data, which are given here for nine compounds.

For assay [1], the target named is T1, Phosphotyrosine protein phosphatase ptpB (Mycobacterium bovis (strain BCG / Pasteur 1173P2)) (UniProt A0A0H3M0T0).
T1 sequence (whole entry): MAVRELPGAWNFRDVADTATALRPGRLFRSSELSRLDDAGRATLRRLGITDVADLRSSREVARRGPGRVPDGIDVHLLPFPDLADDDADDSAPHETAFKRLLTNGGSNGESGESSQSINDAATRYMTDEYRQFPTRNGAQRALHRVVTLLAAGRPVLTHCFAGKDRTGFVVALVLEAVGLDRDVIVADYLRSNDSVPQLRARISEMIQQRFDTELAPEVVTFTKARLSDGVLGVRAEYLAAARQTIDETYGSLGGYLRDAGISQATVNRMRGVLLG
Briefly: Inhibition of Mycobacterium bovis BCG Pasteur ptpB infected in mouse J774A.1 cells assessed as reduction in intracellular bacterial burden at 80 uM after 72 hrs post infection. To be noted: Mycobacterium tuberculosis variant bovis BCG. The assay is classed as cell-based. The method, boiled down:
(§1)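 J774A.1 mouse macrophages in DMEM with 10% heat-inactivated FBS, seeded at 2 × 10^3/well overnight. Pretreated with inhibitor in DMSO or DMSO alone, then infected with BCG Pasteur at MOI 10:1 for 4 h and washed (time 0). Medium and inhibitor renewed at 24 h. Cells lysed in 0.05% Tween 80 at 72 h; CFU counted on 7H10 after 3 weeks. Triplicate, ≥3 experiments.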

The target in assay [2] is T1, Phosphotyrosine protein phosphatase ptpB (Mycobacterium bovis (strain BCG / Pasteur 1173P2)). Briefly: Inhibition of Mycobacterium bovis BCG Pasteur ptpB infected in mouse J774A.1 cells assessed as reduction in intracellular bacterial burden at 10 to 120 uM after 24 hrs post infection. The assay is classed as cell-based. The conditions noted are these: Mycobacterium tuberculosis variant bovis BCG. The method, boiled down:
as §1

Assay [3] shares this target. Briefly: Inhibition of Mycobacterium bovis BCG Pasteur ptpB infected in mouse J774A.1 cells assessed as reduction in intracellular bacterial burden at 10 to 120 uM after 72 hrs post infection relative to DMSO-treated control. The conditions noted are these: Mycobacterium tuberculosis variant bovis BCG. In kind it is cell-based. The method, boiled down:
as §1

Assay [4] has as its system Mycobacterium tuberculosis variant bovis BCG. Briefly: Antibacterial activity against Mycobacterium bovis BCG Pasteur infected in mouse J774A.1 cells assessed as reduction in bacterial burden at 0.3 ug/ml after 72 hrs post infection relative to control. The assay is classed as functional. Also noted: scale not given: the % may be the effect or the level left. The method, boiled down: as §1

For assay [5], the target named is T2, Phosphotyrosine protein phosphatase (Mycobacterium tuberculosis) (UniProt A0A045ISB3).
T2 sequence (whole entry): T1 sequence (whole entry) with G105D
The assay is described as follows: Inhibition of multi-drug resistant Mycobacterium tuberculosis Beijing-W_565 ptpB infected in human THP1 cells assessed as reduction in intracellular bacterial burden at 20 to 100 uM after 72 hrs post infection relative to DMSO-treated control. The assay is classed as cell-based. The gist of the method: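 PMA-differentiated THP1 cells (1 × 10^6/well) in RPMI with 10% FBS. Inhibitor (0, 20 or 80 μM in DMSO) added, then infected with thawed M. tuberculosis at MOI 1:1 for 3 h and washed 4 times. Medium and inhibitor renewed at 24 h. Cells lysed in 0.05% SDS at 72 h; CFU plated in duplicate and counted after 3 weeks. Triplicate.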

For assay [6], the target named is T1, Phosphotyrosine protein phosphatase ptpB (Mycobacterium bovis (strain BCG / Pasteur 1173P2)). The assay is described as follows: Inhibition of Mycobacterium bovis BCG Pasteur ptpB infected in mouse J774A.1 cells assessed as reduction in intracellular bacterial burden up to 500 uM after 72 hrs post infection relative to treated-DMSO control. The conditions noted are these: Mycobacterium tuberculosis variant bovis BCG. In kind it is cell-based. The gist of the method:
as §1

For assay [7] the target is unchanged. The assay is described as follows: Inhibition of Mycobacterium bovis BCG Pasteur ptpB infected in mouse J774A.1 cells assessed as reduction in intracellular bacterial burden at 5 uM after 72 hrs post infection in presence of rifampicin. In kind it is cell-based. The conditions noted are these: Mycobacterium tuberculosis variant bovis BCG. The method, boiled down: as §1

In assay [8] the test system is Mycobacterium tuberculosis variant bovis BCG. Briefly: Antibacterial activity against Mycobacterium bovis BCG Pasteur assessed as reduction in extracellular growth at 80 uM. The assay is classed as functional, organism-based.
In assay [9] the target is T1, Phosphotyrosine protein phosphatase ptpB (Mycobacterium bovis (strain BCG / Pasteur 1173P2)). Briefly: Inhibition of Mycobacterium bovis BCG Pasteur ptpB infected in mouse J774A.1 cells assessed as reduction in intracellular bacterial burden at 5 uM after 72 hrs post infection in presence of isoniazid. In kind it is cell-based. The conditions noted are these: Mycobacterium tuberculosis variant bovis BCG. The gist of the method:
as §1

Assay [10] concerns Mycobacterium tuberculosis variant bovis BCG. The assay is described as follows: Antibacterial activity against Mycobacterium bovis BCG Pasteur infected in mouse J774A.1 cells assessed as reduction in bacterial burden at 0.1 ug/ml after 72 hrs post infection relative to control. The assay is classed as functional. More on the design: scale not given: the % may be the effect or the level left. The method, boiled down: as §1

For assay [11], the target named is T2, Phosphotyrosine protein phosphatase (Mycobacterium tuberculosis). Briefly: Inhibition of multi-drug resistant Mycobacterium tuberculosis Beijing-W_565 ptpB infected in human THP1 cells assessed as reduction in intracellular bacterial burden at 20 to 80 uM after 72 hrs post infection relative to DMSO-treated control. In kind it is cell-based. The method, boiled down: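 THP1 cells (1 × 10^6/well) were PMA-treated overnight. Inhibitor (20 or 80 μM, in DMSO) was added in RPMI with 10% FBS before infection with thawed bacteria at MOI 1:1. Washed four times after 3 h; inhibitor re-added at 24 h. At 72 h, cells lysed in 0.05% SDS and CFU plated (duplicate 10-fold dilutions, 7H10, 3 weeks); triplicates.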

Changes are numbered by the printed parent chain. Calls of active or inactive are those of the source. The rule behind the calls is not given here.

Turning to `O=C(O)c1noc(-c2ccccc2)c1-c1cccc(-c2cc(Cl)c(O)c([N+](=O)[O-])c2)c1`, the inhibition result in [1] and in assay [2] was “Active” throughout. Also, the inhibition in [3] was in the range of 81 to 87%.

In the case of `O=C(O)c1noc(-c2ccccc2)c1-c1cccc(-c2cc(Cl)c(O)c(Cl)c2)c1`, the inhibition result in assay [2] was “Active”. The inhibition in assay [3] was in the range of 81 to 87%.

Turning to `CO[C@H]1/C=C/O[C@@]2(C)Oc3c(C)c(O)c4c(O)c(c(/C=N/N5CCN(C)CC5)c(O)c4c3C2=O)NC(=O)/C(C)=C\C=C\[C@H](C)[C@H](O)[C@@H](C)[C@@H](O)[C@@H](C)[C@H](OC(C)=O)[C@@H]1C` [RIFAMPIN], in [4], the Activity was less than 25%.

As for `Cc1onc(C(=O)O)c1-c1cccc(-c2cc(Cl)c(O)c(Cl)c2)c1`, the inhibition was less than 74% in assay [5], less than 84% in assay [6], more than 93% in assay [7] and more than 93% in [9]. In addition, the outcome in assay [8] was inactive.

`NNC(=O)c1ccncc1` [ISONIAZID]: in [10], the Activity was less than 25%.

In the case of `O=C(O)c1noc(-c2ccccc2)c1-c1cccc(-c2ccc(O)c(F)c2)c1`, the inhibition entry in assay [1] and in assay [2] was “Active” throughout. Besides, the inhibition in assay [3] was in the range of 81 to 87%.

Consider `O=C(O)c1noc(-c2ccccc2)c1-c1cccc(-c2ccc(O)c(Cl)c2)c1`, for which the inhibition result in assay [1] and in [2] was “Active” throughout. For the same compound, the inhibition in assay [3] lay in the range of 81 to 87%.

As for `COC(=O)c1c(O)cccc1OC/C=C/c1cccc(-c2cc(C(=O)O)no2)c1` [ISOXAZOLECARBOXYLIC ACID], the inhibition result in assay [11] is “Active”.

Regarding `O=C(O)c1noc(-c2ccccc2)c1-c1cccc(-c2ccc(O)cc2)c1`, the inhibition entry in [1] and in assay [2] was “Active” throughout. Besides, the inhibition in [3] lay within 81 to 87%.
